Results collected from several papers.
Lines come from different studies, so protocols differ.
Target: Calcium/calmodulin-dependent protein kinase kinase 1 (CAMKK1, Homo sapiens, UniProt Q8N5S9)

Compound	read-out	method	concentration	remaining binding
O=C(Nc1cccnn1)N1CC(C/C=C/c2cncc(Oc3ccc(C(F)(F)F)cn3)n2)C1	cell-free assay	competition with immobilised ligand	1 µM	100%
O=C(NCCCN1CCOCC1)c1ccc(Nc2ncc(Cl)c(-c3ccc(Cl)s3)n2)cc1	binding	competition with immobilised ligand	1 µM	73%
Cc1cnn2ncc(-c3ccnc(N(C)C)n3)c2c1	binding	–	1 µM	84%
CC(=O)N1CCC(c2ccc(C(=O)NC(=N)N)cc2C(F)(F)F)CC1	cell-free assay	competition with immobilised ligand	1 µM	100%
CC1CCCN1c1nccc(-c2cnn3ncccc23)n1 (stereo not shown)	binding	–	1 µM	100%
FC(F)(F)Oc1cccc(-c2cnc3ccc(-c4ccncc4)nn23)c1	cell-free assay	competition with immobilised ligand	5 µM	43%
Cc1nc(C2CCN(C(=O)c3ccc(OC(F)(F)F)cc3N)CC2)c2ncc(N3CCN(C)CC3)cc2n1	cell-free assay	competition with immobilised ligand	1 µM	100%
Nc1ncc2c(n1)-c1c([nH]c3ccc(C#CC4CC4)cc13)CCCC2	binding	competition with immobilised ligand	1 µM	98%
CNCc1ccccc1-c1csc([C@@H](C)Nc2nc(C)nc3cc(OC)c(OC)cc23)c1	cell-free assay	competition with immobilised ligand	1 µM	100%
Cc1cnc(Nc2ccc(C(=O)N3CCC(N4CCCC4)CC3)cc2)nc1-c1cc2ccccc2s1	binding	competition with immobilised ligand	1 µM	79%
CN(C)c1nccc(-c2cnn3ncccc23)n1	binding	–	1 µM	78%
O=C(c1ccc(Nc2ncc(Cl)c(-c3ccc(Cl)s3)n2)cc1)N1CCC(N2CCCC2)CC1	binding	competition with immobilised ligand	1 µM	86%
COc1cnc(Nc2cccc(S(N)(=O)=O)c2)nc1N1CCN(c2ccccc2)C(=O)C1	binding	competition with immobilised ligand	1 µM	100%
N[C@@H]1CCN(c2nccc(-c3cnn4ncccc34)n2)C1	binding	–	1 µM	100%
CS(=O)(=O)NCC[C@H](NC(=O)c1cncc2c1cnn2-c1ccc(F)cc1)c1ccnc(S(C)(=O)=O)c1	cell-free assay	competition with immobilised ligand	1 µM	100%
CN(C)c1nccc(-c2cnc3ncccn23)n1	binding	–	1 µM	100%
O=C(NCC1CCOCC1)c1n[nH]cc1NC(=O)c1c(F)cccc1F	binding	competition with immobilised ligand	1 µM	88%
C[C@@H]1CCN(c2nccc(-c3cnn4ncccc34)n2)C1	binding	–	1 µM	87%
c1cncc(-c2cccc(Nc3nccc(NC4CCCCC4)n3)c2)c1	binding	competition with immobilised ligand	10 µM	68%
C=CC(=O)N1CCC(C(=O)NCC(=O)N2CCN(c3nc(-c4cnc(N)nc4C(F)F)nc(N4CCOCC4)n3)CC2)CC1	binding	competition with immobilised ligand	1 µM	96%
CO[C@H]1CC[C@H](CNc2ccc(S(=O)(=O)NC(=O)c3ccc(N4CCN(CC5=C(c6ccc(Cl)cc6)CC(C)(C)CC5)CC4)cc3Oc3cnc4[nH]ccc4c3)cc2[N+](=O)[O-])CC1	cell-free assay	competition with immobilised ligand	1 µM	83%
COc1cnc(Nc2cccc(S(N)(=O)=O)c2)nc1N1CCN(c2ccccc2)CC1	binding	competition with immobilised ligand	1 µM	92%
